The source made the active and inactive calls. The rule behind the calls is not given here.
Columns and labels:
[1] = molecular target: Ribosomal protein S6 kinase alpha-3 (Homo sapiens) (UniProt P51812); assay: Inhibition of RSK2 domain2 Lys2 labeling site harbouring TVEYLHAQGVVHRDLKPSNILYVDESGNPESIR in human Huh-7 cells at 1 uM by KiNativ Profiling analysis relative to control; format: cell-based
[2] = molecular target: Ribosomal protein S6 kinase alpha-3 (Homo sapiens) (UniProt P51812); assay: Inhibition of RSK2 domain2 ACT labeling site in human Huh-7 cell lysate at 1 uM by KiNativ Profiling analysis relative to control; format: subcellular
[3] = molecular target: T1, Mitogen-activated protein kinase kinase kinase kinase 2 (Homo sapiens) (UniProt Q12851); assay: Inhibition of MAP4K2 Lys2 labeling site in human A-375 cells at 0.5 uM by KiNativ Profiling analysis relative to control; format: cell-based
T1 sequence (whole entry): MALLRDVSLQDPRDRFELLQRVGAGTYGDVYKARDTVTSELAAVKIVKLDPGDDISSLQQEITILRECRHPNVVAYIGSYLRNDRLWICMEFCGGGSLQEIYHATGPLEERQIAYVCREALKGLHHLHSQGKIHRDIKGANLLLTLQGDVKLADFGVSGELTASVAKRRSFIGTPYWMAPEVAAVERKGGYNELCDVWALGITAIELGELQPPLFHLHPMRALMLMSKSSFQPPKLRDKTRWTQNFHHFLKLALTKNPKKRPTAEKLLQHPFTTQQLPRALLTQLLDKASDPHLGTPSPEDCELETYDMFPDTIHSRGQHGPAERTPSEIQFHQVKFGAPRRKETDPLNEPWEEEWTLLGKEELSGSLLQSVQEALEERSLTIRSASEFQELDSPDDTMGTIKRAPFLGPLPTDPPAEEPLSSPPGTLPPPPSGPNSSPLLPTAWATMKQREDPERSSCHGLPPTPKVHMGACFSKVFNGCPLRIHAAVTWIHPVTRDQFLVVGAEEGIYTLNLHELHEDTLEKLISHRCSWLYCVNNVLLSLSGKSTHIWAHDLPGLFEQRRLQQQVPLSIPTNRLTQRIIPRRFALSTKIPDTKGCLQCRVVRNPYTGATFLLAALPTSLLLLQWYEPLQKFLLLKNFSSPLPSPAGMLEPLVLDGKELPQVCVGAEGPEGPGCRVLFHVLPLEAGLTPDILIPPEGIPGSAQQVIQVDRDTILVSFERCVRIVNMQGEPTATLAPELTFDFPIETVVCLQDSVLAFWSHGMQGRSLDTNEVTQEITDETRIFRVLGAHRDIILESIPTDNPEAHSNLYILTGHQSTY

[4] = molecular target: p38 delta/gamma (Homo sapiens) (UniProt O15264+P53778); assay: Inhibition of p38d/g K2 labeling site in human Huh-7 cells at 10 uM by KiNativ Profiling analysis relative to control; format: cell-based
[5] = molecular target: Calcium/calmodulin-dependent protein kinase kinase 1 (Homo sapiens) (UniProt Q8N5S9); assay: Inhibition of CAMKK1 (unknown origin) at 10 uM by Ambit Kinomescan binding assay
Calcium/calmodulin-dependent protein kinase kinase 1 (Homo sapiens), sequence (Q8N5S9 whole entry, looked up): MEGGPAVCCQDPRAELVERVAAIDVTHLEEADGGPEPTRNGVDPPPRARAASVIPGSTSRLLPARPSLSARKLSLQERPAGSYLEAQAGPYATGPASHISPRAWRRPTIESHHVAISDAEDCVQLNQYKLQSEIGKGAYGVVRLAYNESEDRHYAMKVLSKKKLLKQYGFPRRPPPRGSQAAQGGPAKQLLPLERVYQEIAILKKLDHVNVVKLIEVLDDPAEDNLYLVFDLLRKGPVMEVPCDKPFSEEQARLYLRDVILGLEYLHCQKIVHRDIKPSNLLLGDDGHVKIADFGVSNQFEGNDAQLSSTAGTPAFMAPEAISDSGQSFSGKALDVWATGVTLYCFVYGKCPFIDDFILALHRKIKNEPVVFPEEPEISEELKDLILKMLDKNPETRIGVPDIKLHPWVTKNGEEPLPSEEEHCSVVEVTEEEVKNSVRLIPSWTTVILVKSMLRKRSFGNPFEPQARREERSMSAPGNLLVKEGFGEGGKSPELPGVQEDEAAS

[6] = molecular target: Serine/threonine-protein kinase A-Raf (Homo sapiens) (UniProt P10398); assay: Inhibition of ARAF Lys2 labeling site in human A-375 cells at 0.5 uM by KiNativ Profiling analysis relative to control; format: cell-based
Serine/threonine-protein kinase A-Raf (Homo sapiens), sequence (P10398 whole entry): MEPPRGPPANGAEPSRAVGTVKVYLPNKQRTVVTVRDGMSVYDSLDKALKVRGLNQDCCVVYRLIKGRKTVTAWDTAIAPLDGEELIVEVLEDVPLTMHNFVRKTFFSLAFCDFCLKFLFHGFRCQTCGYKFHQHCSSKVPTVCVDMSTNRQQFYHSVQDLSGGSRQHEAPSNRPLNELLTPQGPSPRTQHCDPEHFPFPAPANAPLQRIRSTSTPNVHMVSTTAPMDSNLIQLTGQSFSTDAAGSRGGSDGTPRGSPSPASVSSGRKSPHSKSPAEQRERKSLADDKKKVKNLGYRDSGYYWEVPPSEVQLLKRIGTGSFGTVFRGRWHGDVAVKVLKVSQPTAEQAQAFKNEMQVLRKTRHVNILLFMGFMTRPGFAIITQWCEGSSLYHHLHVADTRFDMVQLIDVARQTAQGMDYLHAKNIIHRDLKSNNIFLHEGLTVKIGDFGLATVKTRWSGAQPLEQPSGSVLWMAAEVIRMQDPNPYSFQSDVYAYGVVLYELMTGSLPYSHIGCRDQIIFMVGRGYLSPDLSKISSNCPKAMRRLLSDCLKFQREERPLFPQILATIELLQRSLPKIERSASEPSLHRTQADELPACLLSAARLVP

[7] = molecular target: T2, Dual specificity mitogen-activated protein kinase kinase 6 (Homo sapiens) (UniProt P52564); assay: Inhibition of MAP2K6 Lys1 labeling site in human A-375 cells at 0.5 uM by KiNativ Profiling analysis relative to control; format: cell-based
T2 sequence (whole entry): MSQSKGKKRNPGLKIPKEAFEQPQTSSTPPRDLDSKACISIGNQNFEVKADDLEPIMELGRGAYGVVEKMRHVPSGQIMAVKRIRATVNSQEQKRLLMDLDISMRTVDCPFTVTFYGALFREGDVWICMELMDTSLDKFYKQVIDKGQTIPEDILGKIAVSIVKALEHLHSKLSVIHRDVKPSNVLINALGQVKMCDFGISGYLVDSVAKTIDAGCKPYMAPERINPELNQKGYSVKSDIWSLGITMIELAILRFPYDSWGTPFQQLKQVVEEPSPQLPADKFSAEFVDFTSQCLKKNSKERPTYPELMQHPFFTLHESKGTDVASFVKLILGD

[8] = molecular target: Phosphatidylinositol 4-phosphate 5-kinase type-1 gamma (Homo sapiens) (UniProt O60331); assay: Inhibition of PIP5K1C (unknown origin) at 1 uM by Ambit Kinomescan binding assay relative to control; values are per cent of control
Phosphatidylinositol 4-phosphate 5-kinase type-1 gamma (Homo sapiens), sequence (O60331 whole entry): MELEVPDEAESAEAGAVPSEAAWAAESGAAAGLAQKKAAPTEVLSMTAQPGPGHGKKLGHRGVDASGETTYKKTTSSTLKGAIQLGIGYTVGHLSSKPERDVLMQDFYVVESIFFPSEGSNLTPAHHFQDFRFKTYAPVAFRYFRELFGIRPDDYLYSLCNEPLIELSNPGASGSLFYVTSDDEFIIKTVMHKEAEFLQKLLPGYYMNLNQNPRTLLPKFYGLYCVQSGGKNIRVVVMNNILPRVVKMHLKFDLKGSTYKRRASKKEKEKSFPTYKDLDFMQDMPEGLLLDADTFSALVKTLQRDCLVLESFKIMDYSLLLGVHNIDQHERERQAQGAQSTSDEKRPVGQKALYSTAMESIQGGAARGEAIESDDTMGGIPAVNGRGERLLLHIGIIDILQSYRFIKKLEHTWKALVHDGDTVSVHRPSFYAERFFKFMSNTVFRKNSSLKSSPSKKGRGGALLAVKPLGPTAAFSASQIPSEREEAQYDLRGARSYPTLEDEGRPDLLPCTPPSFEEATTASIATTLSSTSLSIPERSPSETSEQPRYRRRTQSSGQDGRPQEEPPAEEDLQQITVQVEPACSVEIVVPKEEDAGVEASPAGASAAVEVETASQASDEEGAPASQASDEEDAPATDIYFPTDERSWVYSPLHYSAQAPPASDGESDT

[9] = molecular target: Myosin-IIIb (Homo sapiens) (UniProt Q8WXR4); assay: Inhibition of MYO3B (unknown origin) at 1 uM by Ambit Kinomescan binding assay relative to control
Myosin-IIIb (Homo sapiens), sequence (Q8WXR4 whole entry): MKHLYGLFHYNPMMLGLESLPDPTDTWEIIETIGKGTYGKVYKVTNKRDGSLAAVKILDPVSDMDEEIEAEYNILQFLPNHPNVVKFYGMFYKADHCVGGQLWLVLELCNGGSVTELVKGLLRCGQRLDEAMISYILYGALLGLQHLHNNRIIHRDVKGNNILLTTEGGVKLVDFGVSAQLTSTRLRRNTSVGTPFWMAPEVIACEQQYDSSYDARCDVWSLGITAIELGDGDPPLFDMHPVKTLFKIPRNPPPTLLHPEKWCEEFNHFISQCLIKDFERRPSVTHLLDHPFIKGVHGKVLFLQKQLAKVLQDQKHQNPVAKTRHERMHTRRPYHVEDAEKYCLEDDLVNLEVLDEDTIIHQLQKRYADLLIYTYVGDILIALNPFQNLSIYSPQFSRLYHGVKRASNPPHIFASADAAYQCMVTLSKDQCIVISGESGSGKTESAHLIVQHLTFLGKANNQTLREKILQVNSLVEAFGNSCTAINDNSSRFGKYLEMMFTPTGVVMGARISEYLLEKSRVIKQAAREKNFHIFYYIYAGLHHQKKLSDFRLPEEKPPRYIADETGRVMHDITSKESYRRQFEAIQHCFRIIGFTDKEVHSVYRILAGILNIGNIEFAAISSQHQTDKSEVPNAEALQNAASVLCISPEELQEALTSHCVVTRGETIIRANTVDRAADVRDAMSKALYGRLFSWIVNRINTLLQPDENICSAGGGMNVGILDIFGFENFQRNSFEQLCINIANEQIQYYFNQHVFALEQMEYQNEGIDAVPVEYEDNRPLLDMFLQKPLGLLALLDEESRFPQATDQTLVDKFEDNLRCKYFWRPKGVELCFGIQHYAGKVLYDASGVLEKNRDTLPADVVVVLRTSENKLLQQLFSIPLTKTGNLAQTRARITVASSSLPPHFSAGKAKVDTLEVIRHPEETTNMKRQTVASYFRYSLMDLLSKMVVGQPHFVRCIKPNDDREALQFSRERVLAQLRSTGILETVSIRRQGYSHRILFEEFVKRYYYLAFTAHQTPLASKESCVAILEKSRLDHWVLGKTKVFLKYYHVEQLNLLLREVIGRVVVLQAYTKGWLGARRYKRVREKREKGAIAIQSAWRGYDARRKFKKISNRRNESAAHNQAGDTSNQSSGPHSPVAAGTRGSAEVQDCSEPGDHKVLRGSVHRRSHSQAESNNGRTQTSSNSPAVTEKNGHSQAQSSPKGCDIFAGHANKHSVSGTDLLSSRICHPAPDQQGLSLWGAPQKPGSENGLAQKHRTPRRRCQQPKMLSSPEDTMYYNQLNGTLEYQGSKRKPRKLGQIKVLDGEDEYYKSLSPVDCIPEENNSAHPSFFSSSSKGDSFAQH
Method in brief: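 In vitro ATP-site competition binding assay against a panel of over 420 kinases (KinomeScan), with compound tested at 10 or 1 μM.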

[10] = molecular target: Tyrosine-protein kinase Fyn (Homo sapiens) (UniProt P06241); assay: Inhibition of FYN (unknown origin) at 1 uM by Ambit Kinomescan binding assay relative to control; values are per cent of control
Tyrosine-protein kinase Fyn (Homo sapiens), sequence (P06241 2-537 limits assumed): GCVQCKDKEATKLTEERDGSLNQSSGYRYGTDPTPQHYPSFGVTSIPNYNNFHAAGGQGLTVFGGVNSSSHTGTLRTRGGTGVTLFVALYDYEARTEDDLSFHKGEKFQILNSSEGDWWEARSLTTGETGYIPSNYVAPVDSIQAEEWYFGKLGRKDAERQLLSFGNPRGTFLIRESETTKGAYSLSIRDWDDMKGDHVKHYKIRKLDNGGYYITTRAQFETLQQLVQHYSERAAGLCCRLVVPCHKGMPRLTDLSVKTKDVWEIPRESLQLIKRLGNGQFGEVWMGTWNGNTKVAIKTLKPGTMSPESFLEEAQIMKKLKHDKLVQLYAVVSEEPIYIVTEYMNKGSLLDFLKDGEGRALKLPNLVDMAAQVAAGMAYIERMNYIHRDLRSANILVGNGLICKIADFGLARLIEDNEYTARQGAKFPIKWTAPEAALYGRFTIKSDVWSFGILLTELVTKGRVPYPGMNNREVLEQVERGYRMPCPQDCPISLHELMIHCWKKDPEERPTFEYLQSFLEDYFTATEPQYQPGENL

[11] = molecular target: T3, Serine/threonine-protein kinase ULK3 (Homo sapiens) (UniProt Q6PHR2); assay: Inhibition of ULK3 (unknown origin) at 1 uM by Ambit Kinomescan binding assay relative to control
T3 sequence (whole entry): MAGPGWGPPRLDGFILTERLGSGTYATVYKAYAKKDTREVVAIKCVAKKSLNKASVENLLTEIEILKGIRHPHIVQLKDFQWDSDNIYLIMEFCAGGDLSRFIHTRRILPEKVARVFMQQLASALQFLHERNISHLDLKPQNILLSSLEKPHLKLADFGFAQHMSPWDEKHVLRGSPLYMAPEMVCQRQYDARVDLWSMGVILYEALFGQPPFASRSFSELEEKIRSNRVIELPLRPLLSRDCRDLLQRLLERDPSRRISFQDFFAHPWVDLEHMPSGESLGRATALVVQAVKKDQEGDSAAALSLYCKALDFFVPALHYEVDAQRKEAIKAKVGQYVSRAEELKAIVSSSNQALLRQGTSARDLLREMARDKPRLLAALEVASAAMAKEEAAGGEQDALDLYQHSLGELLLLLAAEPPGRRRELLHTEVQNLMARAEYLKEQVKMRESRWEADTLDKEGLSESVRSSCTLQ

Ribosomal protein S6 kinase alpha-3 (Homo sapiens), sequence (P51812 whole entry, the tested form may be a part): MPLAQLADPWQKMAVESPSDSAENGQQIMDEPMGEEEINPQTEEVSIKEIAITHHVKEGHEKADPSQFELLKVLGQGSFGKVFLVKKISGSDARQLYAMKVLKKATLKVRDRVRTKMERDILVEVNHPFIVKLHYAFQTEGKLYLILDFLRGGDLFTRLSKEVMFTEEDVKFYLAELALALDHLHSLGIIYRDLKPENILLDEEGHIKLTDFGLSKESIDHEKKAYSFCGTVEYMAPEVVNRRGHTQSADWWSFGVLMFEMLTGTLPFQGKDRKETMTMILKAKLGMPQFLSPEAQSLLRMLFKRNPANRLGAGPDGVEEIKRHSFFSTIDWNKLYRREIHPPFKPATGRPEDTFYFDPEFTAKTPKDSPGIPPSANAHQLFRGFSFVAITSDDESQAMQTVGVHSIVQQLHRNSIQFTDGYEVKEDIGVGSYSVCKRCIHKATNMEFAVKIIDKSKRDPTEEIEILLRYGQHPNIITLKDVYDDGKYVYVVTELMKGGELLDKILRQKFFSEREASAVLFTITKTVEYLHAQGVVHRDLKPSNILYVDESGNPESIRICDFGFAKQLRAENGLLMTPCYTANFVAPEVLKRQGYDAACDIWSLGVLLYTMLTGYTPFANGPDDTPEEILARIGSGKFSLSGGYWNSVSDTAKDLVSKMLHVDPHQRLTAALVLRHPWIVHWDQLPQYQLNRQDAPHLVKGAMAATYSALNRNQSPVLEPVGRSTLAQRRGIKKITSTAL

CNc1cc(Oc2cc(C(=O)Nc3cc(N4CCN(C)CC4)cc(C(F)(F)F)c3)ccc2C)ncn1
inhibition [1]: 11.5%
inhibition [2]: 1.9%

CCN1CCN(Cc2ccc(NC(=O)c3ccc(C)c(Oc4ccnc5[nH]ccc45)c3)cc2C(F)(F)F)CC1
inhibition [3]: 91.1%
inhibition [4]: 65%
inhibition [5]: inactive
inhibition [6]: 18.4%
inhibition [7]: 4.5%

CCN1CCN(Cc2ccc(NC(=O)c3ccc(C)c(/C=C/c4cnc5[nH]ccc5c4OC)c3)cc2C(F)(F)F)CC1
percent of control [8]: 100%
inhibition [9]: 84%
percent of control [10]: 5.2%
inhibition [11]: 55%

Source: ChEMBL document CHEMBL5696442, “Discovery of type II inhibitors of TGFβ-activated kinase 1 (TAK1) and mitogen-activated protein kinase kinase kinase kinase 2 (MAP4K2)” (J Med Chem, 2015)
